Broadly, the MIC is the lowest concentration found to suppress growth. The low end stands for a more susceptible organism, the high end for a less susceptible organism.

From ChEMBL document CHEMBL1128718, “2-Substituted penems with amino acid-related side chains: synthesis and antibacterial activity of a new series of beta-lactam antibiotics” (1995) come the findings set out here.

Common to all, as to assay type: functional
Assay [1] relates to Escherichia coli. Briefly: In Vitro antibacterial activity against (Ec) Escherichia coli ATCC 25922. In a few lines:
(§1)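 Panel of standard ATCC strains plus modified strains: methicillin-resistant, hyperpermeable, β-lactamase-producing (TEM1, TEM2, SHV) and β-lactamase-lacking. MIC determined in Mueller Hinton 2 medium, inoculum 10⁴ cells/mL, incubated 24 h at 37 °C.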

Assay [2] relates to Escherichia coli. The assay can be described thus: In Vitro antibacterial activity against (Ec SHV) Escherichia coli […] strain. A digest of the protocol:
as §1

Assay [3] concerns Escherichia coli. Briefly: In Vitro antibacterial activity against (Ec TEM2) Escherichia coli […] strain. In a few lines:
as §1

Assay [4] relates to Staphylococcus aureus. The assay can be described thus: In vitro antibacterial activity against Sa MR(II) homogeneous methicillin resistant Staphylococcus aureus. A digest of the protocol: (§2)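 MIC was determined in Mueller Hinton 2 medium with an inoculum of 10⁴ cells/mL and incubation for 24 h at 37 °C. Strains: Sa(I) is S. aureus ATCC 29213; Sa MR(I) is a heterogeneous methicillin-resistant S. aureus; Sa MR(II) is a homogeneous methicillin-resistant S. aureus.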

For assay [5], the system named is Staphylococcus aureus. The assay can be described thus: In vitro antibacterial activity against Sa MR(I) heterogeneous methicillin resistant Staphylococcus aureus. In a few lines:
as §2

For assay [6], the system named is Escherichia coli. The assay can be described thus: In Vitro antibacterial activity against (Ec DC2) hyperpermeable Escherichia coli strain. A digest of the protocol:
as §1

The test system of assay [7] is Enterococcus faecalis. The assay can be described thus: In Vitro antibacterial activity against (Ef) Enterococcus faecalis ATCC 29212. In a few lines:
as §1

Assay [8] has as its system Pseudomonas aeruginosa. The assay can be described thus: In Vitro antibacterial activity against (Pa) hyperpermeable Pseudomonas aeruginosa […] strain. In a few lines: as §1
Assay [9] deals with Staphylococcus aureus. The assay can be described thus: In vitro antibacterial activity against Sa(II) Staphylococcus aureus ATCC 25923. In a few lines:
as §1

Assay [10] concerns Pseudomonas aeruginosa. The assay can be described thus: In Vitro antibacterial activity against(Pa) Pseudomonas aeruginosa ATCC 27853. A digest of the protocol:
as §1

For assay [11], the system named is Escherichia coli. The assay can be described thus: In Vitro antibacterial activity against (Ec TEM1) Escherichia coli […] strain. A digest of the protocol: as §1
The test system of assay [12] is Escherichia coli. The assay can be described thus: In Vitro antibacterial activity against (Ec L) Escherichia coli […] strain. A digest of the protocol: as §1
Assay [13] has as its system Staphylococcus aureus. The assay can be described thus: In vitro antibacterial activity against Sa(I) Staphylococcus aureus ATCC 29213. In a few lines: as §2
Assay [14] concerns Pseudomonas aeruginosa. Briefly: In Vitro antibacterial activity against (Pa G242) hyperpermeable Pseudomonas aeruginosa strain. A digest of the protocol: as §1
Assay [15] concerns Enterococcus faecalis. The assay can be described thus: In vitro Anti Bacterial Activity (MIC90) against 90% of tested clinical Isolates of Enterococcus faecalis(47). A digest of the protocol:
(§3)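 Aerobic clinical isolates; MICs in Mueller Hinton 2 medium, inoculum 10⁴ cells/mL, incubated 24 h at 37 °C; MIC90 taken across isolates of each species.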

A further assay concerns Enterococcus faecium. Briefly: In vitro Anti Bacterial Activity (MIC90) against 90% of tested clinical Isolates of Enterococcus faecium(47). A digest of the protocol:
as §3

The subject of another assay is Streptococcus pyogenes. The assay can be described thus: In vitro Anti Bacterial Activity (MIC90) against 90% of tested clinical Isolates of Streptococcus pyogenes(31).
The test system of a further assay is Haemophilus influenzae. The assay can be described thus: In vitro Anti Bacterial Activity (MIC90) against 90% of tested clinical Isolates of Haemophilus Influenzae(21). A digest of the protocol:
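MIC90 over clinical isolates; MICs in Haemophilus Test Medium Base with Haemophilus Test Medium Supplement, inoculum 10⁴ cells/mL, 24–48 h at 37 °C.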

In the next assay the test system is Klebsiella pneumoniae. Briefly: In Vitro Anti Bacterial Activity (MIC90) against 90% of tested clinical Isolates of Klebsiella pneumoniae(20). A digest of the protocol:
(§4)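 Over 500 clinical isolates tested in total; the line gives the isolate count. MIC90 for aerobes by dilution in Mueller Hinton 2 medium, inoculum 10⁴ cells/mL, incubated 24 h at 37 °C.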

The subject of the next assay is Moraxella catarrhalis. Briefly: In vitro Anti Bacterial Activity (MIC90) against 90% of tested clinical Isolates of Branhamella catarrhalis(27).
The test system of another assay is Listeria monocytogenes. The assay can be described thus: In vitro Anti Bacterial Activity (MIC90) against 90% of tested clinical Isolates of Listeria monocytogenes (20).
Another assay relates to Clostridium perfringens. Briefly: In vitro Anti Bacterial Activity (MIC90) against 90% of tested clinical Isolates of Clostridium perfringens(27). In a few lines:
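MIC90 over clinical isolates of this anaerobic species, taken from the MIC distribution. Anaerobes were tested on Wilkins-Chalgren agar with an inoculum of 10⁵ cells/mL and incubated 24–48 h at 37 °C.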

Another assay deals with Yersinia sp. The assay can be described thus: In Vitro Anti Bacterial Activity (MIC90) against 90% of tested clinical Isolates of Yersinia species(20). To be noted: Yersinia sp. (in: enterobacteria).
In assay [16] the test system is Staphylococcus aureus. Briefly: In vitro Anti Bacterial Activity (MIC90) against 90% of tested clinical Isolates of Staphylococcus aureus MS (6). In a few lines: as §3
In another assay the test system is Bacteroides fragilis. The assay can be described thus: In vitro Anti Bacterial Activity (MIC90) against 90% of tested clinical Isolates of Bacteroides fragilis(15). In a few lines:
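MIC90 over clinical anaerobe isolates; MICs in Wilkins-Chalgren agar, inoculum 10⁵ cells/mL, 24–48 h at 37 °C.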

For assay [17], the system named is Staphylococcus aureus. Briefly: In vitro Anti Bacterial Activity (MIC90) against 90% of tested clinical Isolates of Staphylococcus aureus MV (20).
The test system of a further assay is Aeromonas. Briefly: In vitro 90% of tested clinical Isolates of Aeromonas species(21). In a few lines:
as §4

Another assay relates to Streptococcus agalactiae. Briefly: In vitro Anti Bacterial Activity (MIC90) against 90% of tested clinical Isolates of Streptococcus agalactiaeB(21).
Another assay relates to Streptococcus pneumoniae. The assay can be described thus: In Vitro Anti Bacterial Activity (MIC90) against 90% of tested clinical Isolates of Streptococcus pneumoniae (23).
Assay [18] has as its system Staphylococcus epidermidis. The assay can be described thus: In vitro Anti Bacterial Activity (MIC90) against 90% of tested clinical Isolates of S. epidermidis(13). A digest of the protocol:
as §3

Values after ≈ are worked out from the molar mass of the structure shown. Some results are limits rather than exact numbers.

`C[C@@H](O)[C@H]1C(=O)N2C(C(=O)O)=C(CSC(=S)N(C)CC(N)=O)S[C@H]12`: the MIC against Escherichia coli [1] came to 8 µg/mL (≈ 20.4 µM); in the assay on Escherichia coli [2], 16 µg/mL (≈ 40.9 µM); against Escherichia coli [3], 8 µg/mL (≈ 20.4 µM); against Staphylococcus aureus [4], 2 µg/mL (≈ 5.11 µM); in the assay with Staphylococcus aureus [5] it was 0.03 µg/mL (≈ 0.0766 µM); in the assay on Escherichia coli [6], 0.5 µg/mL (≈ 1.28 µM). Also, the minimum inhibitory concentration (MIC) in the assay with Enterococcus faecalis [7] was 8 µg/mL (≈ 20.4 µM); with Pseudomonas aeruginosa [8] it was 4 µg/mL (≈ 10.2 µM); against Staphylococcus aureus [9], 0.12 µg/mL (≈ 0.307 µM); with Pseudomonas aeruginosa [10] it was > 64 µg/mL; with Escherichia coli [11], 8 µg/mL (≈ 20.4 µM); in the assay with Escherichia coli [12] it was 16 µg/mL (≈ 40.9 µM). Besides, the MIC against Staphylococcus aureus [13] is 0.12 µg/mL (≈ 0.307 µM); in the assay with Pseudomonas aeruginosa [14], 8 µg/mL (≈ 20.4 µM).

`CC1(C)S[C@@H]2[C@H](NC(=O)[C@H](N)c3ccc(O)cc3)C(=O)N2[C@H]1C(=O)O` [AMOXICILLIN]: the MIC90 was 0.5 µg/mL (≈ 1.37 µM) with Enterococcus faecalis [15]; 32 µg/mL (≈ 87.6 µM) against Enterococcus faecium; 0.015 µg/mL (≈ 0.041 µM) against Streptococcus pyogenes; 1 µg/mL (≈ 2.74 µM) against Haemophilus influenzae; > 64 µg/mL with Klebsiella pneumoniae; 2 µg/mL (≈ 5.47 µM) against Moraxella catarrhalis. The MIC90 in the assay on Listeria monocytogenes is 0.5 µg/mL (≈ 1.37 µM); against Clostridium perfringens it was 0.06 µg/mL (≈ 0.164 µM); in the assay with Yersinia sp., > 64 µg/mL; with Staphylococcus aureus [16], 1 µg/mL (≈ 2.74 µM); against Bacteroides fragilis it was 32 µg/mL (≈ 87.6 µM); against Staphylococcus aureus [17], 32 µg/mL (≈ 87.6 µM). For the same compound, the MIC90 in the assay with Aeromonas is > 32 µg/mL; in the assay on Streptococcus agalactiae it was 0.06 µg/mL (≈ 0.164 µM); against Streptococcus pneumoniae, 0.015 µg/mL (≈ 0.041 µM); in assay [18], 4 µg/mL (≈ 10.9 µM).
